Assay outcomes from PubChem.
Rows were chosen to be rich in hits. Some 1.9% of all compounds tested hit in one or more screens of this group.
Tb hexokinase: T. brucei hexokinase 1 inhibition; recombinant TbHK1, G6PDH-coupled NADH A340; inhibition, % at 10 µM; 220,000 compounds, 0.11% hits;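 active = inhibition of 50% or more in the single-dose primary screen; inactive = inhibition below 50%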
MT stabilizer: microtubule stabilization, imaging screen. HeLa tubulin immunostaining HCS, 24 h; share of cells brighter than vehicle mean+2SD. % tubulin-high responders, % at 10 µM. 200,000 compounds, 0.83% hits. AID 2205;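 active = plate Z-score above 3 for both tubulin-high and condensed-nucleus cell shares, with cell loss under 80%, at 10 µM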;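 also: anti alpha tubulin signal scored within the nucleus-defined area of each cell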
Insulin prom up: MIN6 insulin promoter up-regulation | MIN6 insulin promoter-GFP reporter, high-content imaging; hits give high values | z-score at 5 µM | 190,000 compounds, 0.3% hits | AID 1625;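 active = z-score above 3 at 5 µM with at least 500 cells counted in the well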
Autophagy HCS: modulators of autophagy; MEF GFP-LC3 puncta imaging; test concentration mostly 10 µM; calls only at 10 µM (by protocol); 190,000 compounds, 0.98% hits;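 active = percentage of spot-positive cells more than 3 SD above its plate mean, without a fluorescence outlier flag or 80% toxicity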;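 also: spot-positive cell cutoff set from DMSO-treated cells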
bCat nuc transl: beta-catenin nuclear translocation modulation; HeLa beta-catenin nuclear translocation, immunofluorescence imaging; nuclear translocation activity, % at 5 µM; 190,000 compounds, 0.3% hits;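 active = nuclear translocation activity above 50% at 5 µM, with a well cell count of 50 or more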;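 also: per-cell ratio of nuclear to cytoplasmic median beta-catenin stain intensity; plate controls were DMSO negative control for no effect and GSK-3 inhibitor IX positive control for full effect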
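Test system: human HeLa cell line; Doses: 5 µM primary, 0.02–20 µM confirmation; Incubation: 24 h compound exposure, 37°C; Detection: beta-catenin immunofluorescence imaging with DAPI; Read-out: beta-catenin nuclear/cytoplasmic ratio, % activation.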
* marks the source's active call; other numbers are inactive results.

Results for COc1ccc(O)c(C2=Nc3ccccc3N=C(c3ccco3)C2)c1 ?
Tb hexokinase: -6.6; MT stabilizer: 2.5; Insulin prom up: -0.01; Autophagy HCS: inactive; bCat nuc transl: 1.2

How did O=c1[nH]c2ccccc2n1C1=CCCC1 do in these assays?
Tb hexokinase: 1.0; MT stabilizer: 2.4; Insulin prom up: 1.28; Autophagy HCS: inactive; bCat nuc transl: 1.6

What do the screens show for `CCCCNc1cc(C)nc(NCc2ccccc2)n1`?
Tb hexokinase: 10.4; MT stabilizer: 10.4*; Insulin prom up: inconclusive; Autophagy HCS: active; bCat nuc transl: 37.9

What do the screens show for `CCOC(=O)c1ccc(N=Nc2c(C)c(C#N)c(O)[nH]c2=O)cc1`?
Tb hexokinase: -6.0; MT stabilizer: 2.0; Insulin prom up: 0.23; Autophagy HCS: inactive; bCat nuc transl: -1.4

Results for CCc1nc(CN2CCCC(C(=O)c3ccc4c5c(cccc35)CC4)C2)c(C)[nH]1 (configuration not stated) ?
Tb hexokinase: -12.8; MT stabilizer: 1.5; Insulin prom up: -2.13; Autophagy HCS: active; bCat nuc transl: 1.4

What do the screens show for `CN(C)c1ccc(C2CC(c3ccccc3)=Nc3nc(-c4ccccc4)cn32)cc1` (configuration not stated)?
Tb hexokinase: -10.4; MT stabilizer: 3.7; Insulin prom up: -0.02; Autophagy HCS: inactive; bCat nuc transl: 1.9

What do the screens show for `N#C/C(=C\c1cccnc1)c1nc2c(s1)CCCC2`?
Tb hexokinase: -15.7; MT stabilizer: 2.4; Insulin prom up: -1.49; Autophagy HCS: inactive; bCat nuc transl: -1.4

How did COc1ccccc1OCC#CCNC1CCCCC1C (configuration not stated) do in these assays?
Tb hexokinase: 2.2; MT stabilizer: 5.4; Insulin prom up: -0.31; Autophagy HCS: inactive; bCat nuc transl: 0.8

What do the screens show for `COc1cccc(OCC(=O)NNC(=S)Nc2ccc(Cl)cc2Cl)c1`?
Tb hexokinase: 7.5; MT stabilizer: 1.7; Insulin prom up: -1.19; Autophagy HCS: inactive; bCat nuc transl: 2.8

Results for O=C(NCC(c1cccs1)N1CCOCC1)c1ccc(Br)o1 (configuration not stated) ?
Tb hexokinase: -5.0; MT stabilizer: 21.9*; Insulin prom up: -0.67; Autophagy HCS: inactive; bCat nuc transl: 0.9

Results for COCCn1nnnc1C(c1ccccc1OC)N1CCN(c2ccccc2)CC1 (configuration not stated) ?
Tb hexokinase: 1.6; MT stabilizer: 4.1; Insulin prom up: 0.09; Autophagy HCS: active; bCat nuc transl: -4.1

Results for O=C(NCc1ccc2c(c1)CCO2)Nc1cccc(C(F)(F)F)c1 ?
Tb hexokinase: 5.4; Insulin prom up: 0.39; bCat nuc transl: -1.8

What do the screens show for `CC(=O)Nc1ccc(CN2CCc3c([nH]c4ccccc34)C2c2ccccn2)cc1` (configuration not stated)?
Tb hexokinase: -10.2; MT stabilizer: 9.9*; Autophagy HCS: inactive; bCat nuc transl: 1.2

How did CCN(CC)C(=O)CSc1nnc2nnc3cc(OC)ccc3n12 do in these assays?
Tb hexokinase: -16.1; Insulin prom up: -0.05; bCat nuc transl: -0.3

Results for c1ccc(CCC2CCCCN2Cc2nc(-c3ccc4c(c3)OCO4)no2)nc1 (configuration not stated) ?
Tb hexokinase: -2.8; MT stabilizer: 3.0; Insulin prom up: -0.13; Autophagy HCS: inactive; bCat nuc transl: 0.6

Results for COc1cccc(C(=O)N/N=C/C(Br)=C/c2ccccc2)c1 ?
Tb hexokinase: -23.0; MT stabilizer: 23.0*; Autophagy HCS: inactive; bCat nuc transl: 59.9*

What do the screens show for `O=C(Nc1cccc(Cl)c1)Nc1csc([N+](=O)[O-])c1`?
Tb hexokinase: -5.3; Insulin prom up: 0.04; bCat nuc transl: -1.1

Results for COc1cccc(/C=C/C(=O)c2cccc([N+](=O)[O-])c2)c1 ?
Tb hexokinase: -1.5; MT stabilizer: 3.2; Insulin prom up: -0.49; Autophagy HCS: inactive; bCat nuc transl: 0.2

Results for COC(=O)c1ccccc1NC(=O)CN(c1ccc(OC)cc1)S(C)(=O)=O ?
Tb hexokinase: -2.2; MT stabilizer: 29.1*; Insulin prom up: -0.14; Autophagy HCS: inactive; bCat nuc transl: 2.2

How did COc1ccc(CN(CC2CCC(C(=O)O)CC2)C(=S)Nc2ccccc2OC)cc1 (configuration not stated) do in these assays?
Tb hexokinase: -6.7; MT stabilizer: 2.1; Insulin prom up: -0.72; Autophagy HCS: inactive; bCat nuc transl: 0.1

Results for O=C(NC1CCCCC1)C1CCN(S(=O)(=O)N2CCCCCC2)CC1 ?
Tb hexokinase: -1.1; MT stabilizer: 3.8; Insulin prom up: 0.43; Autophagy HCS: inactive; bCat nuc transl: -0.2

How did COC(=O)[C@@H]1CC[C@H](C)[C@@H](c2ccc(C)cc2)N1C(=O)c1ccc(/C=N/O[C@@H](C)c2cn([C@H](CO)Cc3ccccc3)nn2)cc1 do in these assays?
Tb hexokinase: -3.6; MT stabilizer: 4.8; Insulin prom up: -0.62; Autophagy HCS: inactive

How did COc1ccc(S(=O)(=O)N2CCOC2CNC(=O)C(=O)NCCc2ccc(OC)c(OC)c2)cc1 (configuration not stated) do in these assays?
Tb hexokinase: 3.1; MT stabilizer: 2.9; Insulin prom up: 0.09; Autophagy HCS: active; bCat nuc transl: -5.9

Results for COc1ccc(C(=O)N/N=C/C(Br)=C/c2ccccc2)cc1 ?
Tb hexokinase: 0.3; MT stabilizer: 6.7; Insulin prom up: 0.23; Autophagy HCS: inactive; bCat nuc transl: -1.6

How did O=c1c(Cl)c2oc3ccccc3nc-2c2ccccc12 do in these assays?
Tb hexokinase: 2.4; MT stabilizer: 1.5; Autophagy HCS: active; bCat nuc transl: 0.1

How did COc1ccc(/C=N/c2oc(C)c(C)c2C#N)c(OC)c1 do in these assays?
Tb hexokinase: -11.8; MT stabilizer: 2.2; Insulin prom up: 0.95; Autophagy HCS: active; bCat nuc transl: -0.7

Results for COc1ccc2c(CC(=O)Nc3ccc(OC)nc3)coc2c1 ?
Tb hexokinase: -6.8; MT stabilizer: 1.7; Insulin prom up: -0.14; Autophagy HCS: active; bCat nuc transl: 0.0

How did CSc1ccc(NC(=O)N2CC=C(n3c(=O)[nH]c4ccccc43)CC2)cc1 do in these assays?
Tb hexokinase: 2.5; MT stabilizer: 31.2*; Insulin prom up: -0.41; Autophagy HCS: inactive; bCat nuc transl: -1.6

Results for O=C(c1ccccc1)c1ccc(OCCCCN2CCCCC2)cc1 ?
Tb hexokinase: 5.2; MT stabilizer: 1.3; Insulin prom up: -0.95; Autophagy HCS: inactive; bCat nuc transl: 2.1

Results for CCN=C1S/C(=C\c2ccc(N3CCOCC3)cc2C)C(=O)N1CC ?
Tb hexokinase: 33.3; MT stabilizer: 3.1; Insulin prom up: -0.3; Autophagy HCS: inactive; bCat nuc transl: 5.6

What do the screens show for `CN(C)S(=O)(=O)c1cccc(-c2nn(-c3ccccc3)cc2/C=C(\C#N)c2nc3ccccc3[nH]2)c1`?
Tb hexokinase: -14.4; MT stabilizer: 1.9; Insulin prom up: -0.86; Autophagy HCS: inactive; bCat nuc transl: 1.2

What do the screens show for `Cc1ccc(C(=O)O)cc1NC(=O)CCc1ccccc1`?
Tb hexokinase: -4.9; MT stabilizer: 1.5; Insulin prom up: -0.84; Autophagy HCS: active; bCat nuc transl: 4.3
